Five compounds from ChEMBL document CHEMBL3739352, “Anticonvulsant activity, crystal structures, and preliminary safety evaluation of N-trans-cinnamoyl derivatives of selected (un)modified aminoalkanols” (Eur J Med Chem, 2016) can be followed below.

Series [1] relates to Rattus norvegicus. Briefly: Neurotoxicity in Sprague-Dawley rat at 30 mg/kg, po after 2 hrs. Format: toxicity, organism-based. The settings on record: in vivo. The method in brief:
(§1)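 Sprague-Dawley rats were given 30 mg/kg orally in 0.5% methylcellulose. Neurotoxicity was checked at 0.25, 0.5, 1.0, 2.0 and 4 h after dosing. Results are given as number of rats showing neurotoxicity/number tested.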

In series [2] the test system is Rattus norvegicus. Kind of series: Neurotoxicity in Sprague-Dawley rat at 30 mg/kg, po after 4 hrs. Format: toxicity, organism-based. The settings on record: in vivo. The essentials: as §1
In series [3] the test system is Rattus norvegicus. Briefly: Neurotoxicity in Sprague-Dawley rat at 30 mg/kg, po after 0.5 hrs. Format: toxicity, organism-based. The settings on record: in vivo. The method in brief:
as §1

The subject of series [4] is Rattus norvegicus. Kind of series: Neurotoxicity in Sprague-Dawley rat at 30 mg/kg, po after 0.25 hrs. Format: toxicity, organism-based. The settings on record: in vivo. The essentials: as §1
A short description of series [5]: Hepatotoxicity against human HepG2 cells assessed as cell viability at 25 uM after 24 hrs by MTT assay relative to control. The settings on record: read-out: Activity. Format: toxicity, cell-based. The essentials: (§2)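 HepG2 cells (EMEM, 10% FBS, 37 °C, 5% CO₂) were seeded at 1 × 10⁴ per well and cultured overnight. They were then exposed to increasing compound concentrations for 24 h. MTT reagent was added for 3 h and formazan crystals dissolved before reading. Data are mean ± SD of at least three independent experiments, relative to untreated control.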
Background: Tetrazolium assays rely on reduction of a dye to a coloured formazan, in cell work by metabolically active cells.

A short description of series [6]: Protection index, ratio of TD50 for neurotoxicity in ip dosed albino Carworth Farms No.1 mouse to ED50 for anticonvulsant activity in ip dosed albino Carworth Farms No.1 mouse assessed as protection against maximal electroshock-induced seizures. Format: toxicity, organism-based. The settings on record: in vivo, read-out: Ratio TD50/ED50. The method in brief:
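Graded i.p. doses in 0.5% methylcellulose were given to albino Carworth Farms No.1 mice. ED50 was determined in MES, scPTZ or 6-Hz (32 mA) tests, and TD50 by rotarod. PI was calculated as TD50/ED50.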
A general note: The maximal electroshock test induces tonic seizures with an electrical stimulus.

A short description of series [7]: in vitro. The settings on record: human, HepG2 cells.
For series [8], the system named is Mus musculus. Kind of series: Anticonvulsant activity in albino Carworth Farms No.1 mouse assessed as protection against 6-Hz electroshock-induced seizures at 100 mg/kg, ip after 2 hrs. Format: functional, organism-based. The method in brief:
(§3)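 Carworth Farms No.1 albino mice were dosed i.p. at 100 mg/kg (0.5% methylcellulose solution or suspension). 6-Hz seizures were induced at 32 mA at 0.25, 0.5, 1.0, 2.0 and 4 h after injection. Results are given as animals protected / animals tested.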

Series [9] has as its system Rattus norvegicus. Kind of series: Anticonvulsant activity in po dosed Sprague-Dawley rat assessed as protection against maximal electroshock-induced seizures after 0.5 hrs. Format: functional. The essentials:
(§4)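 Sprague-Dawley rats received graded oral doses suspended or dissolved in 0.5% methylcellulose. Challenge was maximal electroshock or subcutaneous pentetrazol at the stated time after dosing.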

The nature of series [10]: in vitro. The settings on record: human, HepG2 cells. This is another data set of the same source.
Series [11] in a line: Hepatotoxicity against human HepG2 cells assessed as cell viability at 50 uM after 24 hrs by MTT assay relative to control.
A further series concerns HepG2. Briefly: Cytotoxicity against human HepG2 cells assessed as change in cell morphology after 48 hrs by inverted microscopic analysis. Format: cell-based. The settings on record: hepg2, 48 h. The method in brief: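 HepG2 cells in EMEM with 10% FBS and antibiotics were seeded at 5 × 10⁴ cells/cm². After 24 h the medium was replaced with fresh medium with or without compound. After 48 h, cells were imaged under interference modulation contrast at 37 °C, 5% CO₂.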

A short description of series [12]: Protection index, ratio of TD50 for neurotoxicity in po dosed Sprague-Dawley rat to ED50 for anticonvulsant activity in po dosed Sprague-Dawley rat assessed as subcutaneous dosed pentetrazol-induced seizures. Format: toxicity, organism-based. The settings on record: in vivo.
Series [13] is described as follows: Neurotoxicity in po dosed Sprague-Dawley rat after 0.5 hrs by rotarod test. Format: toxicity, organism-based. The settings on record: in vivo.
Series [14] in a line: Protection index, ratio of TD50 for neurotoxicity in ip dosed albino Carworth Farms No.1 mouse to ED50 for anticonvulsant activity in ip dosed albino Carworth Farms No.1 mouse assessed as protection against subcutaneous dosed pentetrazol-induced seizures. Format: toxicity, organism-based. The settings on record: in vivo, intraperitoneal, read-out: Ratio TD50/ED50. The method in brief: (§5)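 Graded i.p. doses in 0.5% methylcellulose were given to albino Carworth Farms No.1 mice. ED50 was determined in MES, scPTZ or 6-Hz (32 mA) tests, and TD50 by rotarod. Both were reported with 95% confidence intervals. PI was calculated as TD50/ED50.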

In series [15] the test system is Rattus norvegicus. Briefly: Anticonvulsant activity in po dosed Sprague-Dawley rat assessed as protection against subcutaneous dosed pentetrazol-induced seizures after 0.5 hrs. Format: functional. The method in brief: as §4
Series [16] has as its system Mus musculus. Briefly: Anticonvulsant activity in ip dosed albino Carworth Farms No.1 mouse assessed as protection against subcutaneous dosed pentetrazol-induced seizures after 0.25 hrs. Format: functional. The settings on record: Carworth Farms No.1, 0.25 h. The method in brief: (§6)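 Quantitative i.p. evaluation in Carworth Farms No.1 albino mice, with graded doses in 0.5% methylcellulose. MES, scPTZ or 6-Hz (32 mA) seizure tests were run at 0.25 h.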

Series [17] can be described thus: Hepatotoxicity against human HepG2 cells assessed as cell viability at 10 uM after 24 hrs by MTT assay relative to control. Format: toxicity, cell-based. The settings on record: read-out: Activity. The method in brief:
as §2

The subject of series [18] is Mus musculus. Kind of series: Anticonvulsant activity in albino Carworth Farms No.1 mouse assessed as protection against 6-Hz electroshock-induced seizures at 100 mg/kg, ip after 0.5 hrs. Format: functional, organism-based. The method in brief:
as §3

The nature of series [19]: Protection index, ratio of TD50 for neurotoxicity in po dosed Sprague-Dawley rat to ED50 for anticonvulsant activity in po dosed Sprague-Dawley rat assessed as maximal electroshock-induced seizures. Format: toxicity, organism-based. The settings on record: in vivo.
The test system of series [20] is Mus musculus. Kind of series: Anticonvulsant activity in albino Carworth Farms No.1 mouse assessed as protection against 6-Hz electroshock-induced seizures at 100 mg/kg, ip after 4 hrs. Format: functional, organism-based. The method in brief: as §3
For series [21], the system named is Mus musculus. Kind of series: Anticonvulsant activity in albino Carworth Farms No.1 mouse assessed as protection against 6-Hz electroshock-induced seizures at 100 mg/kg, ip after 1 hr. Format: functional, organism-based. The method in brief: as §3
Series [22] relates to Mus musculus. Briefly: Anticonvulsant activity in ip dosed albino Carworth Farms No.1 mouse assessed as protection against maximal electroshock-induced seizures after 0.25 hrs. Format: functional. The settings on record: Carworth Farms No.1, ip. The essentials: as §6
Series [23] is described as follows: Protection index, ratio of TD50 for neurotoxicity in ip dosed albino Carworth Farms No.1 mouse to ED50 for anticonvulsant activity in ip dosed albino Carworth Farms No.1 mouse assessed as protection against 6-Hz electroshock-induced seizures. Format: toxicity, organism-based. The settings on record: in vivo, read-out: Ratio TD50/ED50. The essentials: as §5

For series [24], the system named is Mus musculus. Kind of series: Anticonvulsant activity in ip dosed albino Carworth Farms No.1 mouse assessed as protection against 6-Hz electroshock-induced seizures after 0.25 hrs. Format: functional. The settings on record: Carworth Farms No.1, ip. The essentials:
as §6

Series [25] deals with Rattus norvegicus. Briefly: Anticonvulsant activity in po dosed Sprague-Dawley rat assessed as protection against maximal electroshock-induced seizures after 1 hr. Format: functional. The method in brief: as §4
The subject of series [26] is Rattus norvegicus. Briefly: Anticonvulsant activity in po dosed Sprague-Dawley rat assessed as protection against subcutaneous dosed pentetrazol-induced seizures after 1 hr. Format: functional. The essentials: as §4
The nature of series [27]: Neurotoxicity in po dosed Sprague-Dawley rat after 1 hr by rotarod test. Format: toxicity, organism-based. The settings on record: in vivo. (In general: Falling from the rotarod earlier than controls is read as motor impairment.)

The source made the active and inactive calls. The rule behind the calls is not given here.

Regarding `O=C(/C=C/c1ccccc1)N1CCC(O)CC1`, the Activity result in the series with Rattus norvegicus [1], with Rattus norvegicus [2], in the series with Rattus norvegicus [3] and in the series on Rattus norvegicus [4] was “Non-toxic” each time.

`CC(O)CNC(=O)/C=C/c1ccccc1` (racemic): the viability at 24 h, 25 µM in series [5] came out at 92.5%; in “in vitro [10]” it was 99%. Further, the selectivity ratio in series [6] is 2.9; in series [12], greater than 10.8; in series [14], 1.8; in series [19], greater than 11. The viability at 24 h, 50 µM in the series “in vitro [7]” worked out at 98%; in [11] it was 92.6%. For the same compound, the outcome with Mus musculus [8] and in the series with Mus musculus [20] was inactive. The ED50 was found to be 22.8 mg/kg with Rattus norvegicus [9], 46.2 mg/kg with Rattus norvegicus [15], 77.1 mg/kg with Mus musculus [16] and 47.1 mg/kg with Mus musculus [22]. Moreover, the Activity entry in the series with Rattus norvegicus [1], with HepG2, with Rattus norvegicus [2], with Rattus norvegicus [3] and with Rattus norvegicus [4] was “Non-toxic” in each case. In [13], this compound came in with a TD50 at 0.5 h greater than 500 mg/kg. Further, the viability at 24 h, 10 µM in series [17] was 97.3%. The outcome with Mus musculus [18] and in the series on Mus musculus [21] was Active.

In the case of `CCC(O)CNC(=O)/C=C/c1ccccc1` (racemic), the figures for the viability at 24 h, 25 µM (in [5]; in “in vitro [10]”) were 91.2% and 97%, respectively. Moreover, the viability at 24 h, 50 µM in the series “in vitro [7]” amounted to 92%; in series [11], 89.4%. The result in the series with Mus musculus [8], in the series on Mus musculus [20] and in the series on Mus musculus [21] was inactive. The results for the ED50 in the series with Rattus norvegicus [9] and in the series with Rattus norvegicus [15] were 41.5 mg/kg and greater than 250 mg/kg, respectively. The Activity entry in the series on Rattus norvegicus [1], with HepG2, in the series on Rattus norvegicus [2], in the series on Rattus norvegicus [3] and in the series with Rattus norvegicus [4] was “Non-toxic” in each case. Also, the TD50 at 0.5 h in series [13] is greater than 500 mg/kg. Also, in [17], the viability at 24 h, 10 µM is 94.5%. In [19], the selectivity ratio is greater than 12.1.

On to `CC(C)C(CO)NC(=O)/C=C/c1ccccc1` (racemic), for which the viability at 24 h, 25 µM was 95.7% in series [5] and 98% in the series “in vitro [10]”. In addition, the viability at 24 h, 50 µM was 93% in the series “in vitro [7]” and 89.1% in series [11]. The outcome in the series on Mus musculus [8], in the series with Mus musculus [20] and with Mus musculus [21] was inactive. Besides, the selectivity ratio in series [23] was determined as 1.8. For the same compound, the Activity entry with Rattus norvegicus [1], in the series with HepG2, with Rattus norvegicus [2], in the series with Rattus norvegicus [3] and in the series on Rattus norvegicus [4] was “Non-toxic” each time. Also, the ED50 in the series on Mus musculus [24] is 106 mg/kg. Moreover, in series [17], the viability at 24 h, 10 µM worked out at 95.2%. The outcome with Mus musculus [18] was Active.

As for `CC(CO)NC(=O)/C=C/c1ccccc1` (racemic), the viability at 24 h, 25 µM in [5] was found to be 96.6%; in the series “in vitro [10]”, 98%. The selectivity ratio in series [6] was 2.6; in series [23] it was 3.7; in series [14], 2; in series [19], greater than 8.1. The figures for the viability at 24 h, 50 µM (in “in vitro [7]”; in series [11]) were 96% and 95%, respectively. Further, the result with Mus musculus [8], with Mus musculus [20] and in the series with Mus musculus [21] was inactive. The Activity entry with Rattus norvegicus [1], in the series on HepG2, in the series on Rattus norvegicus [2], in the series with Rattus norvegicus [3] and in the series on Rattus norvegicus [4] was “Non-toxic” throughout. Further, the ED50 in the series on Rattus norvegicus [25] is 31 mg/kg; in the series on Mus musculus [24] it was 60.9 mg/kg; in the series on Mus musculus [16], 110 mg/kg; in the series with Rattus norvegicus [26], greater than 250 mg/kg; in the series with Mus musculus [22], 86.6 mg/kg. Further, the viability at 24 h, 10 µM in [17] is 97.1%. For the same compound, the TD50 at 1 h in [27] was greater than 250 mg/kg.

The term ED50 denotes the dose that gives a 50% effect, or the effect in half of the subjects. What is called TD50 is the dose at which the toxic effect under study appears in half of the subjects.
